Measured values published in ChEMBL document CHEMBL4043283, “Discovery and Preclinical Development of IIIM-290, an Orally Active Potent Cyclin-Dependent Kinase Inhibitor” (J Med Chem, 2018).

How the values were obtained:
[1] = target: CDK2/Cyclin A2 (Homo sapiens) (UniProt P24941+P20248); test: Inhibition of CDK2/cyclin A (unknown origin) at 0.5 uM using histone H1 as substrate after 30 mins in presence of [33P]-gamma-ATP by filter binding assay relative to control; assay type: protein-complex assay
MCF7 = test: Growth inhibition of human MCF7 cells at 10 uM after 48 hrs by MTT assay relative to control; assay type: functional; conditions: MCF7, 48 h, read-out: GI
Outline: (§1)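 Single-concentration primary screen at 10 μM by MTT assay. Cells were NCI-sourced cancer lines grown in appropriate medium at 37 °C, 95% humidity, 5% CO2. Growth inhibition is expressed relative to control.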

Caco-2 = test: Growth inhibition of human Caco2 cells at 10 uM after 48 hrs by MTT assay relative to control; assay type: functional; conditions: Caco-2, 48 h, read-out: GI; outline: as §1
MIA PaCa-2 = test: Growth inhibition of human MIAPaCa2 cells at 10 uM after 48 hrs by MTT assay relative to control; assay type: functional; conditions: MIA PaCa-2, 48 h, read-out: GI; outline: as §1
HL-60 = test: Growth inhibition of human HL60 cells at 10 uM after 48 hrs by MTT assay relative to control; assay type: functional; conditions: HL-60, 48 h, read-out: GI; outline: as §1
PC-3 = test: Growth inhibition of human PC3 cells at 10 uM after 48 hrs by MTT assay relative to control; assay type: functional; conditions: PC-3, 48 h, read-out: GI; outline: as §1
[2] = target: CDK9/cyclin T1 (Homo sapiens) (UniProt O60563+P50750); test: Inhibition of CDK9/cyclin T1 (unknown origin) at 0.5 uM using YSPTSPSYSPTSPSYSPTSPKKK as substrate after 30 mins in presence of [33P]-gamma-ATP by filter binding assay relative to control; assay type: protein-complex assay

Row | inhibition [1] | inhibition [2] | Structure (SMILES) | inhibition of growth at 10 µM (MCF7) | inhibition of growth at 10 µM (Caco-2) | inhibition of growth at 10 µM (MIA PaCa-2) | inhibition of growth at 10 µM (HL-60) | inhibition of growth at 10 µM (PC-3)
1 | 10% | 10% | Cc1cc(=O)c2c(O)c(CN3CCCCC3)c(O)c([C@H]3CCN(C)C[C@H]3O)c2o1 | 15% | 22% | 14% | 32% | 14%
2 | 7% | 5% | Cc1cc(=O)c2c(O)c(CN3CCCC3)c(O)c([C@H]3CCN(C)C[C@H]3O)c2o1 | 12% | 22% | 28% | 38% | 10%
3 | 2% | 0% | Cc1cc(=O)c2c(O)c(CN3CCN(C(=O)OC(C)(C)C)CC3)c(O)c([C@H]3CCN(C)C[C@H]3O)c2o1 | 16% | 21% | 6% | 13% | 1%
4 | 6% | 8% | Cc1oc2c([C@H]3CCN(C)C[C@H]3O)c(O)cc(O)c2c(=O)c1C(O)c1ccc([N+](=O)[O-])cc1 (stereo partly specified) | 4% | 5% | 2% | 0% | 24%
5 | 0% | 5% | Cc1cc(=O)c2c(O)cc(OCc3ccc([N+](=O)[O-])cc3)c([C@H]3CCN(C)C[C@H]3O)c2o1 | 39% | 14% | 12% | 14% | 23%
6 | 0% | 0% | Cc1cc(=O)c2c(O)c(CN(C)CC(=O)O)c(O)c([C@H]3CCN(C)C[C@H]3O)c2o1 | 27% | 18% | 16% | 23% | 20%
7 | 10% | 0% | Cc1cc(=O)c2c(O)cc(OCc3ccccc3)c([C@H]3CCN(C)C[C@H]3O)c2o1 | 1% | 18% | 14% | 24% | 41%
8 | 6% | 0% | Cc1cc(=O)c2c(O)cc(OCc3ccccc3Br)c([C@H]3CCN(C)C[C@H]3O)c2o1 | 45% | 35% | 30% | 3% | 32%
9 | 0% | 4% | Cc1oc2c([C@H]3CCN(C)C[C@H]3O)c(O)cc(O)c2c(=O)c1C(O)c1cccc(Cl)c1 (stereo partly specified) | 5% | 4% | 2% | 22% | 31%
10 | 0% | 2% | Cc1cc(=O)c2c(O)c(CN3CCN(C)CC3)c(O)c([C@H]3CCN(C)C[C@H]3O)c2o1 | 10% | 30% | 6% | 15% | 0%
11 | 0% | 0% | Cc1cc(=O)c2c(O)cc(OCc3ccc(Br)cc3)c([C@H]3CCN(C)C[C@H]3O)c2o1 | 14% | 13% | 13% | 27% | 17%
12 | 10% | 5% | Cc1cc(=O)c2c(O)c(CN3CCC(N4CCCCC4)CC3)c(O)c([C@H]3CCN(C)C[C@H]3O)c2o1 | 25% | 31% | 23% | 34% | 17%
13 | 0% | 4% | CCN(CC)Cc1c(O)c([C@H]2CCN(C)C[C@H]2O)c2oc(C)cc(=O)c2c1O | 24% | 17% | 27% | 47% | 2%
14 | 0% | 0% | Cc1oc2c([C@H]3CCN(C)C[C@H]3O)c(O)cc(O)c2c(=O)c1C(O)c1c(F)cccc1Cl (stereo partly specified) | 41% | 18% | 41% | 49% | 0%
15 | 2% | 2% | Cc1oc2c([C@H]3CCN(C)C[C@H]3O)c(O)cc(O)c2c(=O)c1C(O)c1ccc(F)c(Br)c1 (stereo partly specified) | 14% | 6% | 9% | 25% | 72%
16 | 0% | 0% | Cc1oc2c([C@H]3CCN(C)C[C@H]3O)c(O)cc(O)c2c(=O)c1C(O)c1ccc(Cl)cc1 (stereo partly specified) | 6% | 3% | 15% | 2% | 41%
17 | 0% | 6% | Cc1cc(=O)c2c(O)c(CN3CCC(c4ccccc4)CC3)c(O)c([C@H]3CCN(C)C[C@H]3O)c2o1 | 23% | 21% | 16% | 26% | 22%
18 | 0% | 2% | CCOc1ccc(Br)c(C(O)c2c(C)oc3c([C@H]4CCN(C)C[C@H]4O)c(O)cc(O)c3c2=O)c1 (stereo partly specified) | 9% | 5% | 4% | 2% | 0%
19 | 2% | 10% | Cc1oc2c([C@H]3CCN(C)C[C@H]3O)c(O)cc(O)c2c(=O)c1C(O)c1cc(F)cc(F)c1 (stereo partly specified) | 25% | 10% | 6% | 30% | 0%
20 | 7% | 0% | Cc1oc2c([C@H]3CCN(C)C[C@H]3O)c(O)cc(O)c2c(=O)c1C(O)c1csc([N+](=O)[O-])c1 (stereo partly specified) | 20% | 3% | 41% | 45% | 0%
21 | 7% | 8% | Cc1cc(=O)c2c(O)cc(OCc3ccco3)c([C@H]3CCN(C)C[C@H]3O)c2o1 | 6% | 17% | 7% | 32% | 14%
22 | 4% | 0% | Cc1cc(=O)c2c(O)c(CN3CCC(Cc4ccccc4)CC3)c(O)c([C@H]3CCN(C)C[C@H]3O)c2o1 | 17% | 21% | 18% | 28% | 16%
23 | 0% | 0% | Cc1cc(=O)c2c(O)c(CN3CCOCC3)c(O)c([C@H]3CCN(C)C[C@H]3O)c2o1 | 22% | 11% | 4% | 8% | 21%
24 | 1% | 12% | Cc1cc(=O)c2c(O)c(CN(C(C)C)C(C)C)c(O)c([C@H]3CCN(C)C[C@H]3O)c2o1 | 33% | 22% | 11% | 21% | 0%
25 | 13% | 13% | Cc1oc2c([C@H]3CCN(C)C[C@H]3O)c(O)cc(O)c2c(=O)c1C(O)c1ccc(F)cc1 (stereo partly specified) | 9% | 11% | 17% | 30% | 0%
26 | 10% | 0% | Cc1cc(=O)c2c(O)cc(O)c([C@H]3CCN(C)C[C@H]3OC(=O)c3ccco3)c2o1 | 20% | 33% | 13% | 22% | 23%
27 | 3% | 0% | COc1ccc(C(O)c2c(C)oc3c([C@H]4CCN(C)C[C@H]4O)c(O)cc(O)c3c2=O)cc1Br (stereo partly specified) | 41% | 0% | 3% | 23% | 0%
28 | 10% | 8% | Cc1cc(=O)c2c(O)c(CN3CC(O)CC3C(=O)O)c(O)c([C@H]3CCN(C)C[C@H]3O)c2o1 (stereo partly specified) | 25% | 19% | 23% | 28% | 0%
